# High-throughput results (PubChem BioAssay)
# Sampled rows, rich in hits. Any-hit rate of the full collection: about 2.8%.
# Mcl1-Noxa inh: Mcl-1/Noxa binding inhibitors, primary screen, biochemical, TR-FRET, 1536-well; Induced myeloid leukemia cell differentiation protein Mcl-1 (Homo sapiens), Q07820; TR-FRET Mcl-1/Noxa peptide binding, 2 h; inhibition, % at 21.7 µM; 220,000 compounds, 1.5% hits; AID 1022, 2008;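 active = compounds that cut the protein-peptide binding signal by more than 50% relative to plate controls in a single-dose test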;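 also: His-tagged Mcl-1 with rhodamine Noxa BH3 peptide and terbium anti-His antibody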
# Target sequence (Q07820 whole entry, looked up): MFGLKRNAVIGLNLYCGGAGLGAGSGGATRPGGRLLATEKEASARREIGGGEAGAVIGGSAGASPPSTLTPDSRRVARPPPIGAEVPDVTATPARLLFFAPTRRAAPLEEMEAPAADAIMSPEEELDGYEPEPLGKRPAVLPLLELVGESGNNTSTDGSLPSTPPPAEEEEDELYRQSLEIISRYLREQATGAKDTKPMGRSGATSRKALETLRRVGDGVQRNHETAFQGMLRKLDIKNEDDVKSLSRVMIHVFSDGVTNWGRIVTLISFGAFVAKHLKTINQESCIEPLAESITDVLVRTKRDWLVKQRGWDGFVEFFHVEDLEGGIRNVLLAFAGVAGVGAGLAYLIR
# Mcl1-Bid inh: Mcl-1/Bid binding inhibitors, primary screen, biochemical, TR-FRET, 1536-well | TR-FRET Mcl-1/Bid-Dy647 peptide binding | AID 1021, 2008 | inhibition, % at 21.7 µM | 220,000 compounds, 0.97% hits;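 active = compounds that cut the binding signal by more than half at the single screening dose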;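 also: His-tagged Mcl-1 with europium anti-His antibody binding Bid BH3 peptide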
# Bim-Mcl-1: inhibitors of Bim peptide binding to Mcl-1, primary screen, biochemical, bead-based flow cytometry, multiplex | Induced myeloid leukemia cell differentiation protein Mcl-1 (Homo sapiens), Q07820 | Bim peptide-Mcl-1 binding | inhibition, % at 10 µM | 190,000 compounds, 0.1% hits | AID 1009, 2008; in the data active = inhibition above about 40%
# Arbovirus inh: antivirals against arbovirus infection, primary screen, cell-based, full library, 10K replicate subset; arbovirus infection cell-based antiviral screen; inhibition, % at 10 µM; 200,000 compounds, 0.37% hits; in the data active = inhibition above about 30%
# Calpain2 inh: inhibitors of pig calpain II, primary screen, biochemical, fluorogenic peptide substrate, 1536-well | AID 1236, 2008 | 220,000 compounds, 0.37% hits | inhibition, % at 16 µM | purified calpain II, 30 min;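 active = inhibition above about 50%, limit read from the data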
# Biofilm kill mix: clotrimazole potentiators killing C. albicans biofilm, primary screen, 4-compound mixtures; C. albicans biofilm persisters + clotrimazole, fluorescence viability; primary screen in compound mixtures of four per well; inhibition, % at 7.6 µM; 120,000 compounds, 0.02% hits; AID 1242, 2008;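 active = inhibition above 30.3% in the primary screen of four-compound pools, then above 30% when the compound was retested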;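 also: compounds exposed to preformed 24 h biofilms for 48 h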
#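 Test system: C. albicans CAF4-2 wild-type biofilms; buffer or medium: RPMI/MOPS medium, pH 7.0; schedule: 24 h biofilm formation, then 48 h compound exposure, 37 °C; detection: Alamar Blue fluorescence; measure: percent inhibition of biofilm viability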
# Numbers stand for hits; . = inactive; / = no result shown.
SMILES,Mcl1-Noxa inh,Mcl1-Bid inh,Bim-Mcl-1,Arbovirus inh,Calpain2 inh,Biofilm kill mix
CCc1ccc(OCC(=O)Nc2cc(S(=O)(=O)CC)ccc2O)cc1,.,.,.,.,.,/
CC(C)COP(=O)(OCC(C)C)C(Nc1ccccc1)c1ccc2c(c1)OCO2 (stereo not drawn),.,.,.,.,51,/
N#C/C(=C\N1CCCCC1)S(=O)(=O)c1ccc(Cl)cc1,.,.,/,/,.,.
OC(CNCc1ccccc1)Cn1ccc2ccccc21 (stereo not drawn),.,.,.,.,.,.
O=C(NNc1c(Cl)cccc1Cl)c1cccs1,.,.,/,/,.,.
Cc1ccc(N2C(=O)CC(Cn3nc(C)cc3C)C2=O)cc1 (stereo not drawn),.,91.1,.,.,.,/
COc1cc(Cl)c(C)cc1NC(=O)CSc1nnc(CCC(=O)O)c(=O)[nH]1,.,.,.,.,.,.
Cn1c(=O)c2c([nH]c(OCc3ccc(Cl)cc3Cl)[n+]2Cc2ccc(F)cc2)n(C)c1=O,.,.,/,/,.,.
CC1Cc2ccccc2N1C(=S)NC(=O)c1ccco1 (stereo not drawn),.,.,.,.,52,.
COc1ccc(C2=NN(c3nc(-c4ccccc4)c(CC(=O)O)s3)C(c3ccco3)C2)cc1 (stereo not drawn),85,.,.,.,.,.
c1ccc2c(N3CCOCC3)nc(-c3ccncc3)nc2c1,.,.,.,.,.,/
O=c1cc(CO)oc(C(Nc2ccccn2)c2ccc(F)cc2)c1O (stereo not drawn),62,52,.,.,.,/
CCOc1ccccc1Nc1ccnc2cc(Cl)ccc12,.,.,.,.,.,.
CCn1nc(C)c(NC(=O)Nc2cccc(Cl)c2Cl)c1C,.,.,.,32,.,.
Cc1ccc(C)c(S(=O)(=O)N2CCN(CC(=O)NC(=O)NCc3ccco3)CC2)c1,.,.,.,.,.,.
Cn1c(-c2cccc(Br)c2)cnc1NCc1cccnc1,.,.,.,.,.,/
O=C(NCC1CCCO1)c1ccc(Oc2ccc([N+](=O)[O-])cc2Cl)cc1 (stereo not drawn),.,.,.,.,.,.
CCN(CC)C(=O)CSc1nnc(-c2ccccn2)n1-c1ccccc1OC,.,.,/,/,.,.
CN1C(=O)C(Cl)(Cl)C(=O)c2ccccc21,.,.,.,.,.,.
O=C(c1cnccn1)N(Cc1cccs1)C1(C(=O)NC2CCCC2)CCCCC1,.,.,.,.,.,.
CCOC(=O)C1CCN(Cc2ccc(F)cc2)CC1,.,51,.,.,.,.
O=C(Cc1cccs1)N1CCN(S(=O)(=O)c2ccccc2)CC1,.,97,.,.,.,.
Cc1cccc(OCCCCCn2ccnc2)c1,.,51.1,.,.,.,/
CC(=O)N1N=C(c2ccco2)CC1c1cc2ccc(C)cc2nc1Cl (stereo not drawn),.,.,/,/,.,.
O=C(CCSc1ccc(Br)cc1)Nc1cccnc1,.,.,.,.,.,.
SMILES,Mcl1-Noxa inh,Mcl1-Bid inh,Bim-Mcl-1,Arbovirus inh,Calpain2 inh,Biofilm kill mix
O=C(Cc1ccccc1)NN1C(=O)/C(=C/c2ccccc2C(=O)O)SC1=S,.,.,.,.,.,.
Cc1ccc(C2=NN=C(NC(=O)CSc3nnc4c5ccccc5n(C)c4n3)SC2)cc1,63,.,.,.,.,.
CCC1=NN2C(=N)/C(=C\c3cccn3-c3ccc(Cl)cc3)C(=O)N=C2S1,.,.,.,.,.,.
Cc1ccc(S(=O)(=O)NC(=O)Nc2ccc(OC(F)F)cc2)cc1,.,.,/,/,.,.
O=C(Nc1nc(-c2ccncc2)cs1)c1ccco1,93.9,.,.,.,.,/
Cc1ccc(C(=O)c2c(NC(=O)c3cccnc3)sc3c2CCCC3)cc1,/,.,.,.,.,/
CCCCOc1ccc(C(O)C(CN2CCCCC2)c2ccccc2)cc1 (stereo not drawn),.,.,.,37,.,.
Cc1onc(-c2c(Cl)cccc2Cl)c1CO/N=C(\C#N)c1c(Cl)cccc1Cl,.,.,/,/,.,.
O=C(NC1CCCc2ccccc21)c1ccc2c(c1)OCO2 (stereo not drawn),.,.,.,.,.,.
CCC(CO)[n+]1c(C)cc(/C=C2\Sc3ccccc3N2Cc2ccccc2)cc1C (stereo not drawn),.,.,.,.,.,34.5
COc1ccccc1C(=O)NC(=S)NNC(=O)c1sc2ccccc2c1Cl,.,73,.,.,.,.
CCOC(=O)c1c(C)n(C)c2ccc(OC)c(NC(=O)CCN3CCC(Cc4ccccc4)CC3)c12,.,.,/,/,.,.
O=C(COC(=O)c1ccc(Br)o1)Nc1ccc(S(=O)(=O)N2CCCC2)cc1,.,60,.,.,.,/
COc1cc(/C=N/NC(=O)c2ccc(CN3c4cccc5cccc(c45)S3(=O)=O)cc2)cc(OC)c1O,72,82,.,.,.,.
O=C(CSc1nc(-c2ccccc2)cs1)Nc1ccccc1[N+](=O)[O-],.,.,.,.,.,.
CC(C)(C)c1csc(N/N=C/c2cccnc2)n1,.,.,.,.,51,.
CCc1ccc(NC(=O)COc2ccc(/C=C(/C#N)c3nc4ccccc4[nH]3)cc2OC)cc1,.,56,.,.,.,.
C=CCn1c(CCCNC(=O)c2ccccc2OC)nc2ccccc21,.,.,.,.,81,.
CCN1CCN(C(=O)CN(c2ccc(F)c(Cl)c2)S(C)(=O)=O)CC1,.,.,.,.,.,.
COC(=O)C1=C(C)N(Cc2ccco2)C(=O)N[C@@H]1c1cccc(C(F)(F)F)c1,.,.,.,31.7,.,.
Oc1c(Cl)cc(Cl)cc1C(C#Cc1ccccc1)N1CCOCC1 (stereo not drawn),.,.,.,.,53.4,/
COc1ccc(NC(=O)NCCN2CCN(c3cccc(Cl)c3)CC2)cc1,.,.,.,.,.,/
COc1cc2c(cc1OC)CN(Cc1ccc(OC)c(C)c1OC)CC2,.,.,.,.,.,/
CCOC(=O)c1sc(/N=C/c2ccc(O)cc2O)cc1C,57,.,.,.,.,.
Cc1noc(NS(=O)(=O)c2ccc(NC(=O)CCN3C(=O)c4ccccc4C3=O)cc2)c1C,.,.,.,.,.,.
CC(=O)c1ccc(-n2c(-c3cc(-c4ccco4)[nH]n3)n[nH]c2=S)cc1,62.7,.,.,.,.,/
